Assay results from ChEMBL document CHEMBL1124543, “Antiulcer agents. 4. Conformational considerations and the antiulcer activity of substituted imidazo[1,2-a]pyridines and related analogues” (1989).

Tests used:
Format in all cases: functional
[1] = system: Rattus norvegicus; assay: Antisecretory activity of intraperitoneally injected compound (40 mg/kg) in pylorus-ligated rat
Procedure, shortened: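 Rats fasted 24 h, anesthetized, pylorus ligated; compound in 2.5% Tween 80 given ip (0.5 mL/200 g) at ligation. Killed 4 h later; gastric contents volume recorded, aliquots titrated with 0.1 N NaOH for acid output. Six rats per compound, eight controls; percent inhibition computed, Student's t test.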

[2] = system: Rattus norvegicus; assay: Effective dose inhibiting ethanol-induced lesions was determined 1 h, after oral administration of absolute ethanol in rat
Procedure, shortened: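 Rats fasted and water-deprived 20 h; compound in 0.4% methylcellulose/saline given orally (1–30 mg/kg) 30 min before oral absolute ethanol (1 mL). Killed 1 h after ethanol; stomach opened along greater curvature, linear hemorrhagic lesion lengths summed per stomach. ED50 for lesion inhibition by regression analysis.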

[3] = system: Canis familiaris; assay: Inhibition of histamine stimulated gastric acid secretion in adult mongrel dogs at 5 mg/kg i.v.; conditions: Canis lupus familiaris, Stomach, route intravenous
Procedure, shortened: (§1)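 Mongrel dogs with surgically prepared Heidenhain pouches under histamine infusion; compound given iv (0.1–5 mg/kg) 1 h after infusion start. Pouch juice collected every 30 min, volume recorded, aliquot titrated for acid; outputs summed over 3 h post-dose, compared with the same animal's control. ED50 by linear regression.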

[4] = system: Canis familiaris; assay: Inhibition of histamine stimulated gastric acid secretion in adult mongrel dogs at 1 mg/kg i.v.; conditions: Canis lupus familiaris, Stomach, route intravenous; procedure, shortened: as §1
[5] = system: Canis familiaris; assay: Effective dose required to reduce acid out put when administered intravenously in dog; conditions: Canis lupus familiaris, iv; procedure, shortened: as §1
[6] = system: Canis familiaris; assay: Inhibition of histamine stimulated gastric acid secretion in adult mongrel dogs at 8 mg/kg compound administered perorally; conditions: Canis lupus familiaris, Stomach, route oral
Procedure, shortened: (§2)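 Heidenhain pouch mongrel dogs receiving histamine infusion; compound given orally by gavage 1 h after infusion began. Acid output from 30-min collections (volume, titrated aliquot) summed for 3 h after dosing, each dog its own control. ED50 derived by linear regression from percent inhibition across doses.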

[7] = system: Canis familiaris; assay: Effective dose required to reduce acid out put when administered perorally in dog; conditions: Canis lupus familiaris, po; procedure, shortened: as §2
[8] = system: Canis familiaris; assay: Inhibition of histamine stimulated gastric acid secretion in adult mongrel dogs at 0.1 mg/kg compound administered intravenously; conditions: Canis lupus familiaris, Stomach, route intravenous; procedure, shortened: as §1
[9] = system: Canis familiaris; assay: Inhibition of histamine stimulated gastric acid secretion in adult mongrel dogs at 2 mg/kg compound administered perorally; conditions: Canis lupus familiaris, Stomach, route oral; procedure, shortened: as §2
[10] = system: Canis familiaris; assay: Inhibition of histamine stimulated gastric acid secretion in adult mongrel dogs at 4 mg/kg administered perorally; conditions: Canis lupus familiaris, Stomach, route oral; procedure, shortened: as §2
[11] = system: Canis familiaris; assay: Inhibition of histamine stimulated gastric acid secretion in adult mongrel dogs at 2 mg/kg i.v.; conditions: Canis lupus familiaris, Stomach, route intravenous; procedure, shortened: as §1
[12] = system: Canis familiaris; assay: Effective dose required to reduce acid out put when administered perorally in dog;Value ranges from(1.6-13.4).; conditions: Canis lupus familiaris, po; procedure, shortened: as §2
[13] = system: Canis familiaris; assay: Effective dose required to reduce acid out put when administered intravenously in dog;Value ranges from […]; conditions: Canis lupus familiaris, iv; procedure, shortened: as §1
[14] = system: Canis familiaris; assay: Effective dose required to reduce acid out put when administered perorally in dog;Value ranges from (2.3-58.2); conditions: Canis lupus familiaris, po; procedure, shortened: as §2

## Cc1nc2c(C/C=C/c3ccccc3)cccn2c1CC#N
[1]
  Inhibition: 27%
[2]
  ED50: 12 mg/kg
[3]
  inhibition in vivo at 5 mg/kg: 4%

## Cc1nc2c(/C=C/Cc3ccccc3)cccn2c1CC#N
[4]
  inhibition in vivo at 1 mg/kg: 69%
[5]
  ED50: 1 mg/kg
[6]
  inhibition in vivo at 8 mg/kg: 82%
[7]
  ED50: 4 mg/kg
[2]
  ED50: 4 mg/kg
[8]
  inhibition in vivo at 0.1 mg/kg: 9%
[9]
  inhibition in vivo at 2 mg/kg: 43%
[3]
  inhibition in vivo at 5 mg/kg: 78%
[10]
  inhibition in vivo at 4 mg/kg: 53%

## Cc1nc2c(/C=C\Cc3ccccc3)cccn2c1C
[4]
  inhibition in vivo at 1 mg/kg: 24%
[1]
  Inhibition: 96%
[6]
  inhibition in vivo at 8 mg/kg: 54%
[2]
  ED50: 6.6 mg/kg
[10]
  inhibition in vivo at 4 mg/kg: 13%
[11]
  inhibition in vivo at 2 mg/kg: 47%

## Cc1nc2c(/C=C\c3ccccc3)cccn2c1CC#N
[4]
  inhibition in vivo at 1 mg/kg: 79%
[1]
  Inhibition: 49%
[6]
  inhibition in vivo at 8 mg/kg: 41%
[2]
  ED50: 2 mg/kg
[10]
  inhibition in vivo at 4 mg/kg: 0%
[11]
  inhibition in vivo at 2 mg/kg: 76%

## Cc1nc2c(C#Cc3ccccc3)nccn2c1C
[1]
  Inhibition: 0%
[6]
  inhibition in vivo at 8 mg/kg: 11%
[2]
  ED50: 3.7 mg/kg
[3]
  inhibition in vivo at 5 mg/kg: 0%

## Cc1nc2c(/C=C/c3ccccc3)cccn2c1C
[1]
  Inhibition: 39%
[6]
  inhibition in vivo at 8 mg/kg: 3%
[2]
  ED50: 10.4 mg/kg
[11]
  inhibition in vivo at 2 mg/kg: 26%

## Cc1nc2c(/C=C\c3ccsc3)cccn2c1C
[4]
  inhibition in vivo at 1 mg/kg: 64%
[1]
  Inhibition: 54%
[6]
  inhibition in vivo at 8 mg/kg: 79%
[7]
  ED50: 4.8 mg/kg
[2]
  ED50: 24 mg/kg
[9]
  inhibition in vivo at 2 mg/kg: 5%
[10]
  inhibition in vivo at 4 mg/kg: 38%
[11]
  inhibition in vivo at 2 mg/kg: 82%

## Cc1nc2c3c(ccn2c1CC#N)CCC(c1ccccc1)O3 (centres undefined)
[12]
  ED50: 3.7 mg/kg
[13]
  ED50: 0.06 mg/kg
[2]
  ED50: 1.7 mg/kg

## Cc1nc2c(CCc3ccccc3)cccn2c1N
[5]
  ED50: 1 mg/kg
[14]
  ED50: 6.7 mg/kg
[8]
  inhibition in vivo at 0.1 mg/kg: 26%

## Cc1nc2c(C/C=C\c3ccccc3)cccn2c1N
[1]
  Inhibition: 4%
[6]
  inhibition in vivo at 8 mg/kg: 0%
[2]
  ED50: 6.4 mg/kg
[3]
  inhibition in vivo at 5 mg/kg: 20%

## Cc1nc2c(/C=C\c3ccccc3)nccn2c1C
[1]
  Inhibition: 74%
[6]
  inhibition in vivo at 8 mg/kg: 0%
[2]
  ED50: 5.2 mg/kg
[3]
  inhibition in vivo at 5 mg/kg: 0%

## C/C(=C\c1cccn2c(C)c(C)nc12)c1ccccc1
[4]
  inhibition in vivo at 1 mg/kg: 72%
[1]
  Inhibition: 98%
[6]
  inhibition in vivo at 8 mg/kg: 37%
[10]
  inhibition in vivo at 4 mg/kg: 17%
[11]
  inhibition in vivo at 2 mg/kg: 65%

## Cc1nc2c(OCc3ccccc3)cccn2c1C
[4]
  inhibition in vivo at 1 mg/kg: 90%
[1]
  Inhibition: 99%
[6]
  inhibition in vivo at 8 mg/kg: 26%
[2]
  ED50: 10 mg/kg
[10]
  inhibition in vivo at 4 mg/kg: 0%
